In assay [1] the test system is P. falciparum strain NF54. In words: [3H]hypoxanthine incorporation assay, unsynchronized parasites. As to conditions: Plasmodium falciparum, NF54, 72 h. Type of assay: cell-based. The method, boiled down:
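Two ways of diluting the 10 mg/mL stock were compared. In one, the stock went straight into hypoxanthine-free medium. In the other, it was diluted 1/50 in co-solvent, then 1/100 and 1/2 in hypoxanthine-free medium.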

Assay [2] relates to P. falciparum strain NF54. As to conditions: unsynchronized NF54; cited from earlier work.
Assay [3] deals with Plasmodium falciparum strain NF54 (rings, trophozoites, schizonts). In words: In vitro assessment of stage-specific activity, synchronous cultures. Type of assay: cell-based. The note with it: control drug; data not shown. The method, boiled down: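 P. falciparum NF54 synchronized by two 5% D-sorbitol treatments, with intervals set to give rings (>80%, ≤6 h old), trophozoites (≥80%, ≤20 h) or early schizonts (≤36 h). Stages were exposed 6 or 24 h to two-fold dilutions (final 250–7.81 ng/mL) in hypoxanthine-free medium, co-solvent <0.5%, then washed and assessed by [3H]hypoxanthine incorporation. Values are mean ± SD of 3–4 independent experiments.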

In brackets after ≈: the same amount, converted by molar mass. Like-named read-outs stand apart in the source and are kept apart here.

`CCN(CC)Cc1cc(Nc2ccnc3cc(Cl)ccc23)ccc1O` [amodiaquine] returned an IC50 in assay [1] of 1.5 ng/mL (≈ 0.00422 µM).

The molecule `C[C@@H]1CC[C@H]2[C@@H](C)C(=O)O[C@@H]3O[C@@]4(C)CC[C@@H]1[C@]32OO4` [artemisinin] registered an IC50 in assay [1] of 3 ng/mL (≈ 0.0106 µM).

Take `O=C1C(O)=C([C@H]2CC[C@H](c3ccc(Cl)cc3)CC2)C(=O)c2ccccc21` [atovaquone]: the concentration for half-maximal inhibition (IC50) in assay [2] is reported as 0.38 ng/mL (≈ 0.00104 µM).

Molecule `OC(c1cc(C(F)(F)F)nc2c(C(F)(F)F)cccc12)C1CCCCN1` (stereo not drawn) [mefloquine] came in with an IC50 in assay [1] of 4.1 ng/mL (≈ 0.0108 µM).

In the case of `Clc1ccc2c(N3CCN(CCCN4CCN(c5ccnc6cc(Cl)ccc56)CC4)CC3)ccnc2c1` [piperaquine], the IC50 in assay [1] came out at 7.8 ng/mL (≈ 0.0146 µM).

Take `[H]/N=C(\N/C(=N/[H])Nc1ccc(Cl)cc1)NC(C)C` [proguanil]: the IC50 in assay [2] is given as 440 ng/mL (≈ 1.73 µM).

As to `CCc1nc(N)nc(N)c1-c1ccc(Cl)cc1` [pyrimethamine], 3 ng/mL (≈ 0.0121 µM) corresponded to half-maximal inhibition in assay [1] (IC50). In addition, in assay [3], the “effect against ring and trophozoite stages” value was “ineffective”.

In assay [1], `COc1ccc2nc3cc(Cl)ccc3c(Nc3cc(CN4CCCC4)c(O)c(CN4CCCC4)c3)c2n1` [pyronaridine] came in with a half-inhibitory concentration (IC50) of 2.6 ng/mL (≈ 0.00502 µM).

One may read the IC50 as the point on the concentration scale where inhibition reaches its midpoint.

(Values after publication PMC3832383 (Drug Design, Development and Therapy, 2013).)
